The values that follow come from PubChem BioAssay.

The source made the active and inactive calls. Rule as the data show it, unless noted: active = inhibition above about 30%; inactive = the rest.

Assay [1] in a line: Her2 expression decrease, cell viability multiplex – SKBR3 breast tumor cells, AlphaScreen, ATP viability, primary screen (AID 461;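 active = Her2 level under about 52% in both replicate screens, with viability over 70% of control, limit read from the data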;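 as to Her2 level: lower value means less Her2 protein in the cells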;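 as to viability: percent of carrier control wells set as 100% viability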). Particulars: SKBR3 Her2 protein level, 18-24 h, measured here: SKBR3 viability, ATP luminescence, at 10 µM. For orientation: In Alpha technology, singlet oxygen from a donor bead excites a nearby acceptor bead.
For assay [2], the target named is Receptor tyrosine-protein kinase erbB-2 (Homo sapiens) (UniProt P04626). The description is as above. Particulars: 18-24 h, at 10 µM, stronger effect = lower value.
Receptor tyrosine-protein kinase erbB-2 (Homo sapiens), sequence (P04626 whole entry, looked up): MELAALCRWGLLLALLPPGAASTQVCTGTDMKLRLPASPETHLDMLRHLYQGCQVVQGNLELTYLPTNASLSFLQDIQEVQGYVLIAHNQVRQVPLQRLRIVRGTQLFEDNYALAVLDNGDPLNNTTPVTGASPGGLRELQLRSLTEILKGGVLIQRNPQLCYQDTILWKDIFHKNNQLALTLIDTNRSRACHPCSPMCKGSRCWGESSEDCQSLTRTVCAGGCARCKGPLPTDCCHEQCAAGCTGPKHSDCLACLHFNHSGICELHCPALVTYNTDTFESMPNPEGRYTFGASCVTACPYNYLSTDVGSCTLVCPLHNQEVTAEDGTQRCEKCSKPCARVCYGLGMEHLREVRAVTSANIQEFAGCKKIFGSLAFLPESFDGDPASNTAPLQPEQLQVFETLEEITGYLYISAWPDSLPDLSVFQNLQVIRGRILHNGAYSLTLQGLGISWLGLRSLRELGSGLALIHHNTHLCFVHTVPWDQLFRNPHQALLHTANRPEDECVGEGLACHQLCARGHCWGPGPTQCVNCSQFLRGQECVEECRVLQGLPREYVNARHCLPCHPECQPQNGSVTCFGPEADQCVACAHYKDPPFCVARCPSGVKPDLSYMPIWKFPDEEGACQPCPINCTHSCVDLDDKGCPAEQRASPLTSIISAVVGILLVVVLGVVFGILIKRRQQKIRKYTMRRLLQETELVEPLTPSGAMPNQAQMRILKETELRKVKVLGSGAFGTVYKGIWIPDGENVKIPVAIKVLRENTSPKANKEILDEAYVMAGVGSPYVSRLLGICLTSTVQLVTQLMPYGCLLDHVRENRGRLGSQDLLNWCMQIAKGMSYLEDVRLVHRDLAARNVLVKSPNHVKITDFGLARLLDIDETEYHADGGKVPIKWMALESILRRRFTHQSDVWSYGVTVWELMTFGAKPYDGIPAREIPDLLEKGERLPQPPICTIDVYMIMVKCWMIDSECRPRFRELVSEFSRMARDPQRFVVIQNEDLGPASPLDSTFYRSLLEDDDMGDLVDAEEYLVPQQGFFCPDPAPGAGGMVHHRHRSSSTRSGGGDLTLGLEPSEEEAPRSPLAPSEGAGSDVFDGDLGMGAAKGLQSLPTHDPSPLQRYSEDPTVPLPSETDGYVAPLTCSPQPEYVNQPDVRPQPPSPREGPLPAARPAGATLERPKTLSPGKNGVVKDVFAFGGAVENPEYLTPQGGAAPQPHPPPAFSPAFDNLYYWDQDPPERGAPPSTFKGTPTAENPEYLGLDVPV
Assay [3] is described as follows: reduced viability of SK-BR-3 breast cancer cells – cell-based, 24 h, human, pilot screen (AID 572;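 active = viability at or below 10% of carrier control in both of two separate runs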;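 also: compound exposure lasted between 18 and 24 h rather than exactly 24 h; 100% = carrier-treated control wells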). The note with it: SK-BR-3 viability, CellTiter-Glo luminescence, at 10 µM, stronger effect = lower value.
A short description of assay [4]: HUVEC growth inhibition – cell-based, human, primary screen (AID 575;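 active = viability at or below 30% in both replicate assays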;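 also: 100% = median of untreated cell wells with 0.1% DMSO on each plate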). Particulars: HUVEC proliferation, CellTiter-Glo luminescence, 72 h; at 10 µM; stronger effect = lower value. An outline of the steps: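 Test system: primary human umbilical vein endothelial cells; medium: endothelial basal medium with 2% FBS plus growth supplements; dosing: 10 µM compound only; times: 72 h treatment at 37 °C; signal: CTG luminescence; read-out: % viability relative to median vehicle-well signal on each plate; control set: vehicle and MePR control wells; plate: 384-well, collagen-coated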

The nature of assay [5]: H69AR cell proliferation blockers – human, duplicate replicates, primary screen (AID 580;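 active = viability at or under a set limit in both replicates, limit being median viability minus 3 SD, cut at about 48% in these data, passing the limit was not always enough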;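 also: 100% = mean luminescence of untreated wells and 0% = no signal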). The note with it: H69AR lung tumor cells viability, ATP luminescence, 72 h; at 10 µM; stronger effect = lower value.
Assay [6] in a line: MRP1 drug-resistance reversers in H69AR cells – cell-based, doxorubicin co-treatment, pilot screen (AID 601;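 active = viability loss from added drug above about 55%, and viability with drug at most 40%, in both replicates, limit read from the data, passing the limit was not always enough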). The note with it: CellTiter-Glo, 72 h, at 10 µM; for differential viability (reversal): stronger effect = higher value. (Cellular ATP, detected with luciferase, serves as a proxy for viable cell number.)
Assay [7] is described as follows: yeast transport mutant growth inhibition pilot in 384-well plates, post-Golgi transport modulator project (AID 636; in the data active = inhibition above about 31%). Particulars: absorbance 615 nm, about 18 h, stronger effect = higher value.
The nature of assay [8]: growth suppression of yeast trafficking mutant, preliminary HTS, modulators of trafficking downstream of Golgi apparatus project, 1536-format plate, OD 615 nm (AID 637). Particulars: yeast transport mutant growth, absorbance 615 nm, 18 h; stronger effect = higher value.
Where [9] appears, read: H69AR cells + 2 uM doxorubicin, measured here: viability with 2 uM doxorubicin, stronger effect = lower value.
Setting [10] is: H69AR cells, compound alone cytotoxicity.

For the compound `Cc1ccc2occ(CN3CCN(c4ccccc4)CC3)c(=O)c2c1`, the viability in assay [1] was 104%; in assay [3], 104% (inactive); in assay [4], 89% (inactive); in assay [5] it was 87.5% (inactive); in assay [6] (setting [9]), 94.2%; in assay [6] (setting [10]) it was 87.5%. In assay [2], the Her2 level is 104% (inactive). Moreover, the differential viability (reversal) in assay [6] (H69AR cells + 2 uM doxorubicin) was -6.67% (inactive). Moreover, the figures for the inhibition in assay [7] and in assay [8] were -1.04% (inactive) and -3.77% (inactive), respectively.

On to `Cn1c(SCC(=O)c2ccc(-c3ccccc3)cc2)nnc1-c1ccco1`, for which the viability is 120% in assay [1]; 120% (inactive) in assay [3]; 93.7% (inactive) in assay [4]; 88.1% (inactive) in assay [5]; 91.1% in assay [6] (setting [9]); 88.1% in assay [6] (setting [10]). The Her2 level in assay [2] is 93.5% (inactive). For the same compound, the differential viability (reversal) in assay [6] (H69AR cells + 2 uM doxorubicin) was -2.98% (inactive). In addition, the figures for the inhibition in assay [7] and in assay [8] were -5.6% (inactive) and 9.68% (inactive), respectively.

`CC(=O)Nc1sc2c(c1C#N)CCCCC2`: the viability in assay [1] was 132%; in assay [3] it was 132% (inactive); in assay [4], 82.2% (inactive); in assay [5] it was 95.6% (inactive); in assay [6] (setting [9]), 90.2%; in assay [6] (setting [10]) it was 95.6%. Also, the Her2 level in assay [2] was 113% (inactive). The differential viability (reversal) in assay [6] (H69AR cells + 2 uM doxorubicin) was 5.43% (inactive). In addition, the inhibition in assay [7] was -4.93% (inactive); in assay [8] it was -2.54% (inactive).

As for `Cn1c(NCc2cccc(Br)c2)nc2ccccc21`, the viability in assay [1] was 87%; in assay [3] it was 87% (inactive); in assay [4], 83.7% (inactive); in assay [5] it was 81.1% (inactive); in assay [6] (setting [9]), 73.9%; in assay [6] (setting [10]), 81.1%. The Her2 level in assay [2] is 86.5% (inactive). Moreover, the differential viability (reversal) in assay [6] (H69AR cells + 2 uM doxorubicin) was 7.16% (inactive). Further, the inhibition in assay [7] is -4.27% (inactive); in assay [8] it was -3.87% (inactive).

Consider `COc1ccc(CCN2C(=O)CCC2(C)C(=O)NCc2cccnc2)cc1OC` (stereo not given), for which the viability in assay [1] is 106%; in assay [3], 106% (inactive); in assay [4], 109% (inactive); in assay [5] it was 89.2% (inactive); in assay [6] (setting [9]) it was 88%; in assay [6] (setting [10]), 89.2%. Besides, in assay [2], the Her2 level was 91% (inactive). For the same compound, in assay [6] (H69AR cells + 2 uM doxorubicin), the differential viability (reversal) was 1.2% (inactive). The inhibition in assay [7] was -2.86% (inactive); in assay [8], -2.22% (inactive).

For `CC(C)OC(=O)CSc1nnnn1-c1ccc2c(c1)OCCO2`, the viability was 99.5% in assay [1]; 99.5% (inactive) in assay [3]; 99% (inactive) in assay [4]; 88.6% (inactive) in assay [5]; 82.2% in assay [6] (setting [9]); 88.6% in assay [6] (setting [10]). The Her2 level in assay [2] was 84.5% (inactive). For the same compound, in assay [6] (H69AR cells + 2 uM doxorubicin), the differential viability (reversal) is 6.42% (inactive). Further, the values for the inhibition in assay [7] and in assay [8] were -7.03% (inactive) and -2.33% (inactive), respectively.

Take `C/C(=C\C(=O)O)CC(=O)O`: the viability in assay [1] was 100%; in assay [3], 100% (inactive); in assay [4], 98% (inactive); in assay [5], 84.5% (inactive); in assay [6] (setting [9]), 100%; in assay [6] (setting [10]), 84.5%. In assay [2], the Her2 level was 119% (inactive). Moreover, the differential viability (reversal) in assay [6] (H69AR cells + 2 uM doxorubicin) is -15.7% (inactive). Besides, the inhibition in assay [7] is -7.5% (inactive); in assay [8], 5.25% (inactive).

For the compound `COc1ccccc1NC(=O)CSc1nnc(-c2ccncc2)o1`, the viability was 108% in assay [1]; 108% (inactive) in assay [3]; 111% (inactive) in assay [4]; 93.8% (inactive) in assay [5]; 91.2% in assay [6] (setting [9]); 93.8% in assay [6] (setting [10]). In addition, the Her2 level in assay [2] was 96% (inactive). Besides, the differential viability (reversal) in assay [6] (H69AR cells + 2 uM doxorubicin) is 2.67% (inactive). Further, the inhibition was 0.91% (inactive) in assay [7] and -4.33% (inactive) in assay [8].

`O=C(NC1CCCCC1)C(c1ccco1)N(Cc1cccnc1)C(=O)C1COc2ccccc2O1` (stereo not given): the viability in assay [1] was 100%; in assay [3] it was 100% (inactive); in assay [4] it was 91.4% (inactive); in assay [5], 81.1% (inactive); in assay [6] (setting [9]), 88.1%; in assay [6] (setting [10]), 81.1%. Moreover, the Her2 level in assay [2] was 84.5% (inactive). Besides, the differential viability (reversal) in assay [6] (H69AR cells + 2 uM doxorubicin) is -7.03% (inactive). For the same compound, the inhibition in assay [7] was -2.24% (inactive); in assay [8] it was 2.13% (inactive).

On to `O=c1c2[nH]c3cccc(Cl)c3c2ncn1CCN1CCCCC1`, for which the viability was 103% in assay [1]; 103% (inactive) in assay [3]; 101% (inactive) in assay [4]; 92.6% (inactive) in assay [5]; 88.6% in assay [6] (setting [9]); 92.6% in assay [6] (setting [10]). In addition, the Her2 level in assay [2] was 83.5% (inactive). Besides, the differential viability (reversal) in assay [6] (H69AR cells + 2 uM doxorubicin) is 4.01% (inactive). The values for the inhibition in assay [7] and in assay [8] were -4.13% (inactive) and 0.49% (inactive), respectively.

Turning to `COCCn1c(CN2CCN(c3ccccc3F)CC2)nc2c1c(=O)n(C)c(=O)n2C`, the viability in assay [1] was 105%; in assay [3], 105% (inactive); in assay [4], 84.5% (inactive); in assay [5] it was 95.8% (inactive); in assay [6] (setting [9]), 95.6%; in assay [6] (setting [10]) it was 95.8%. Moreover, the Her2 level in assay [2] was 138% (inactive). The differential viability (reversal) in assay [6] (H69AR cells + 2 uM doxorubicin) was 0.255% (inactive). Further, the figures for the inhibition in assay [7] and in assay [8] were -1.2% (inactive) and 1.5% (inactive), respectively.

Consider `O=C(O)CSc1ccc2ccccc2n1`, for which the viability in assay [1] was 95.5%; in assay [3], 95.5% (inactive); in assay [4], 106% (inactive); in assay [5], 90% (inactive); in assay [6] (setting [9]), 80.7%; in assay [6] (setting [10]), 90%. Besides, the Her2 level in assay [2] is 81% (inactive). For the same compound, the differential viability (reversal) in assay [6] (H69AR cells + 2 uM doxorubicin) is 9.33% (inactive). In addition, the inhibition in assay [7] is -7.47% (inactive); in assay [8] it was 5.48% (inactive).

As for `CN(C1CCCCC1)S(=O)(=O)c1ccc(S(=O)(=O)N2CCCC2)cc1`, the viability is 84.5% in assay [1]; 84.5% (inactive) in assay [3]; 78.3% (inactive) in assay [4]; 78.5% (inactive) in assay [5]; 97.7% in assay [6] (setting [9]); 78.5% in assay [6] (setting [10]). In addition, the Her2 level in assay [2] was 92% (inactive). Moreover, the differential viability (reversal) in assay [6] (H69AR cells + 2 uM doxorubicin) was -19.2% (inactive). Besides, the results for the inhibition in assay [7] and in assay [8] were -0.13% (inactive) and -4.92% (inactive), respectively.

In the case of `CCCCCC1CC(CC#CCN2CCOCC2)C(=O)O1` (stereo not given), the viability was 86% in assay [1]; 86% (inactive) in assay [3]; 83.4% (inactive) in assay [4]; 93.8% (inactive) in assay [5]; 92.6% in assay [6] (setting [9]); 93.8% in assay [6] (setting [10]). In addition, the Her2 level in assay [2] is 102% (inactive). The differential viability (reversal) in assay [6] (H69AR cells + 2 uM doxorubicin) was 1.16% (inactive). The inhibition was -7.4% (inactive) in assay [7] and -7.78% (inactive) in assay [8].

The term viability denotes a read-out of living cells in per cent, often relative to untreated cells. The inhibition is the relative decrease from the control value, in per cent.
